# Results as given in ChEMBL document CHEMBL5316292 (J Med Chem, 2023).
# Active and inactive are the calls of the source. The rule behind the calls is not given here.
# Experiments:
# VCaP [1] = assay: Downregulation of AR […] expression in human VCaP cells incubated for 24 hrs by qRT-PCR analysis; assay type: functional, cell-based; conditions: dose 25-2500 nM
# How it was run: (§1)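 VCaP cells grown to 50% confluence, then treated with compound or DMSO (Methods state 16 h, legend states 24 h). Total RNA isolated, cDNA made from 1 µg RNA, SYBR Green qPCR run in triplicate. Expression by ΔΔCt, normalised to GAPDH. Three independent experiments, SEM.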
# [2] = molecular target: T1, Bromodomain-containing protein 2 (Homo sapiens, UniProt P25440); assay: Binding affinity to human partial length BRD2 BD2 (E348 to D455 residues) expressed in bacterial expression system assessed as change in melting temperature at 50 uM at 20 to 85 degreeC by SYPRO orange staining based thermal shift assay
# How it was run: (§2)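 DSF thermal shift. 10 µM BD in 50 mM HEPES, 500 mM NaCl pH 7.5, with 50 µM compound or DMSO-matched control and 1:1000 Sypro Orange (ex 465/em 590 nm). Ramp 20–85 °C at 0.03 °C/s. Tm taken as the midpoint between fluorescence max and min. At least three independent experiments, SEM in °C.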
# Target sequence in this assay (P25440 whole entry, looked up, the tested form may be a part): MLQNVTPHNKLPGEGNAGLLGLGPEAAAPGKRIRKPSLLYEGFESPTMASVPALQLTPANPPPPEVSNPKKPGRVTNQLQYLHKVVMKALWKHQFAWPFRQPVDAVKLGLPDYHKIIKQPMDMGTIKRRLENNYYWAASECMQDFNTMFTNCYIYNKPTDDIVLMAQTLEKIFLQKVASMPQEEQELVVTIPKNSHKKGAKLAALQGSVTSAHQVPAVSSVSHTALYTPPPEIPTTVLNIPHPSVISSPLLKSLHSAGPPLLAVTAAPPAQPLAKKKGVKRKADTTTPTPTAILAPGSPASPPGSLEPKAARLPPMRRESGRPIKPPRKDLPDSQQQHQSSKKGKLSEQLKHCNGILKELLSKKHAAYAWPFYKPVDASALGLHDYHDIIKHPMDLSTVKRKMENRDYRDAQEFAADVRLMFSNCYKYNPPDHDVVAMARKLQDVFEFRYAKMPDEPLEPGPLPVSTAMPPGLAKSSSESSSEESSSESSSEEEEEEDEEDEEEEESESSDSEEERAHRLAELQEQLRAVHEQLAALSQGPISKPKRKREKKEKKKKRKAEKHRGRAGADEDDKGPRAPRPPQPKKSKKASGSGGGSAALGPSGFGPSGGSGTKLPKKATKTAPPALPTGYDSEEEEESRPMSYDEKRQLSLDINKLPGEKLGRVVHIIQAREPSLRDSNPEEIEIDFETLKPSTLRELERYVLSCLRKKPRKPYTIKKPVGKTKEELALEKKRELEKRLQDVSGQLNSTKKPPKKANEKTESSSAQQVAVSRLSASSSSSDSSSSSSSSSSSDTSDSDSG
# [3] = molecular target: T2, Bromodomain-containing protein 4 (Homo sapiens, UniProt O60885); assay: Induction of BRD4 degradation in human MDA-MB-231 cells incubated for 16 hrs by immunoblotting analysis; assay type: cell-based
# How it was run: (§3)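 MDA-MB-231 or PC-3 cells at 50% confluence in DMEM/10% FBS/pen-strep, treated 16 h with doses falling tenfold from 10 µM to 1 nM. RIPA lysates immunoblotted for BRD2, BRD3 and BRD4 with GAPDH as control. DC50 derived from band densitometry. SEM, n = 2.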
# [4] = Antiproliferative activity against human Androgen-resistant 22Rv1 cells assessed as reduction in cell viability measured after 72 hrs by MTS assay; assay type: functional, cell-based; conditions: 22Rv1, 72 h
# How it was run: (§4)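 MTS viability assay run in triplicate wells. Serial dilutions in DMSO were given, with DMSO as negative control and doxorubicin as positive control, and incubated 72 h. MTS reagent was added for 2 h and absorbance read at 490 nm. % cytotoxicity = (A_medium − A_treatment)/A_medium × 100. EC50 ± SD was taken from dose-response curves of at least three independent experiments.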
# VCaP [5] = assay: Downregulation of TMPRSS2 gene levels in human VCaP cells incubated for 24 hrs by qRT-PCR analysis; assay type: functional, cell-based; conditions: dose 25-2500 nM; how it was run: as §1
# [6] = molecular target: T2, Bromodomain-containing protein 4; assay: Induction of BRD4 degradation in human MDA-MB-231 cells at 10 uM by immunoblotting analysis; assay type: cell-based; conditions: time 8.0 hrs
# LNCaP = assay: Antiproliferative activity against androgen-sensitive human LNCaP cells assessed as reduction in cell viability measured after 72 hrs by MTS assay; assay type: functional, cell-based; how it was run: as §4
# [7] = molecular target: T1, Bromodomain-containing protein 2; assay: Binding affinity to human partial length BRD2 BD1 (K71 to N194 residues) expressed in bacterial expression system using H4K5acIC8acK12acK16ac-biotinylated peptide as substrate preincubated for 30 mins followed by substrate addition by AlphaScreen assay
# How it was run: (§5)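 AlphaScreen. Biotinylated H4K5acK8acK12acK16ac peptide added at equal concentration to protein for 30 min. Donor and acceptor beads (25 µg/mL each) added, ≥1 h in the dark. Triplicate, curve-fitted, SEM.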
# Target sequence in this assay (P25440 whole entry, the tested form may be a part): as the sequence (P25440 whole entry, looked up, the tested form may be a part) above
# [8] = molecular target: T1, Bromodomain-containing protein 2; assay: Induction of BRD2 degradation in human MDA-MB-231 cells assessed as decrease in BET half life at 10 uM incubated for 8 hrs in presence of cycloheximide by immunoblotting analysis; assay type: cell-based
# How it was run: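 MDA-MB-231 time-course. Cells given 50 µg/mL cycloheximide plus DMSO, or 50 µg/mL cycloheximide plus 10 µM compound. RIPA lysates immunoblotted for BRD2, BRD3 and BRD4 with GAPDH as control.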
# Target sequence in this assay (P25440 whole entry, looked up, the tested form may be a part): as above
# [9] = molecular target: T1, Bromodomain-containing protein 2; assay: Binding affinity to human partial length BRD2 BD1 (K71 to N194 residues) expressed in bacterial expression system assessed as change in melting temperature at 50 uM at 20 to 85 degreeC by SYPRO orange staining based thermal shift assay; how it was run: as §2
# Target sequence in this assay (P25440 whole entry, looked up, the tested form may be a part): as above
# VCaP [10] = assay: Downregulation of BRD4 mRNA levels in human VCaP cells at 25 to 2500 nM incubated for 24 hrs by qRT-PCR analysis; assay type: functional, cell-based; conditions: dose 25-2500 nM; how it was run: as §1
# VCaP [11] = assay: Downregulation of BRD2 mRNA levels in human VCaP cells at 25 to 2500 nM incubated for 24 hrs by qRT-PCR analysis; assay type: functional, cell-based; conditions: dose 25-2500 nM; how it was run: as §1
# [12] = molecular target: T3, Bromodomain-containing protein 3 (Homo sapiens, UniProt Q15059); assay: Binding affinity to human partial length BRD3 BD1 (P24 to E144 residues) expressed in bacterial expression system assessed as change in melting temperature at 50 uM at 20 to 85 degreeC by SYPRO orange staining based thermal shift assay; how it was run: as §2
# Target sequence in this assay (Q15059 2-726 limits assumed): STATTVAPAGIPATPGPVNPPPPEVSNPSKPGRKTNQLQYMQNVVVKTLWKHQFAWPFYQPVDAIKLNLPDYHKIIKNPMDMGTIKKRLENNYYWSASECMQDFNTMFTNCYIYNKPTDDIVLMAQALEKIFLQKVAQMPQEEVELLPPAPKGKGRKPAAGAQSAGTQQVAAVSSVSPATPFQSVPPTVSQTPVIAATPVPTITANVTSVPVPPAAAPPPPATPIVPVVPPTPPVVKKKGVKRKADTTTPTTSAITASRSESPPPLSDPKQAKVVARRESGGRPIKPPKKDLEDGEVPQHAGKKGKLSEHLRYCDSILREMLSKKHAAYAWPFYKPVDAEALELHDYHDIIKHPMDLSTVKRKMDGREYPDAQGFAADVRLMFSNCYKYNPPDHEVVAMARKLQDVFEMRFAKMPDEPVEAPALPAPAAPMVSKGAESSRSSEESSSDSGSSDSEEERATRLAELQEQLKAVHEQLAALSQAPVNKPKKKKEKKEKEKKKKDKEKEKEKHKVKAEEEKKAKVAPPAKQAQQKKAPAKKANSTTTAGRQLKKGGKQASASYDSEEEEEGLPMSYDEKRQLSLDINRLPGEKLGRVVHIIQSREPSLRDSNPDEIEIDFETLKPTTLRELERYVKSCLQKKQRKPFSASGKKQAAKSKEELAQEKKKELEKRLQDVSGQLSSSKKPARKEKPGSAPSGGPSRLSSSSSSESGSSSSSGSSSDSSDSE
# [13] = molecular target: Bromodomain testis-specific protein (Homo sapiens, UniProt Q58F21); assay: Binding affinity to human partial length BRDT BD2 (K250 to E382 residues) expressed in bacterial expression system using H4K5acIC8acK12acK16ac-biotinylated peptide as substrate preincubated for 30 mins followed by substrate addition by AlphaScreen assay; how it was run: as §5
# [14] = molecular target: T3, Bromodomain-containing protein 3; assay: Induction of BRD3 degradation in human MDA-MB-231 cells at 0.025 to 2.5 uM incubated for 24 hrs by qRT-PCR analysis; assay type: cell-based; conditions: dose 0.025-2.5 µM
# How it was run: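 MDA-MB-231 cells treated for 24 h at doses rising tenfold from 25 nM to 2.5 µM. Gene expression measured by qRT-PCR. SEM, n = 3.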
# Target sequence in this assay (Q15059 2-726 limits assumed): as above
# [15] = molecular target: T1, Bromodomain-containing protein 2; assay: Induction of BRD2 degradation in human MDA-MB-231 cells incubated for 16 hrs by immunoblotting analysis; assay type: cell-based; how it was run: as §3
# Target sequence in this assay (P25440 whole entry, the tested form may be a part): as the sequence (P25440 whole entry, looked up, the tested form may be a part) above
# DU-145 = assay: Antiproliferative activity against AR-negative human DU-145 cells assessed as reduction in cell viability measured after 72 hrs by MTS assay; conditions: DU-145, 72 h
# [16] = Induction of degradation in human PC-3 cells incubated for 16 hrs by immunoblotting analysis
# VCaP [17] = assay: Downregulation of ERG gene levels in human VCaP cells incubated for 24 hrs by qRT-PCR analysis; assay type: functional, cell-based; conditions: dose 25-2500 nM; how it was run: as §1
# [18] = molecular target: T2, Bromodomain-containing protein 4; assay: Induction of BRD4 degradation in human PC-3 cells incubated for 16 hrs by immunoblotting analysis; assay type: cell-based; how it was run: as §3
# [19] = molecular target: T1, Bromodomain-containing protein 2; assay: Binding affinity to human partial length BRD2 BD2 (E348to D455 residues) expressed in bacterial expression system using H4K5acIC8acK12acK16ac-biotinylated peptide as substrate preincubated for 30 mins followed by substrate addition by AlphaScreen assay; how it was run: as §5
# Target sequence in this assay (P25440 whole entry, the tested form may be a part): as the sequence (P25440 whole entry, looked up, the tested form may be a part) above
# [20] = molecular target: T3, Bromodomain-containing protein 3; assay: Induction of BRD3 degradation in human MDA-MB-231 cells incubated for 16 hrs by immunoblotting analysis; assay type: cell-based; how it was run: as §3
# [21] = molecular target: T2, Bromodomain-containing protein 4; assay: Binding affinity to human partial length BRD4 BD2 (K333 to E460 residues) expressed in bacterial expression system using H4K5acIC8acK12acK16ac-biotinylated peptide as substrate preincubated for 30 mins followed by substrate addition by AlphaScreen assay
# [22] = molecular target: T1, Bromodomain-containing protein 2; assay: Induction of BRD2 degradation in human PC-3 cells incubated for 16 hrs by immunoblotting analysis; assay type: cell-based; how it was run: as §3
# Target sequence in this assay (P25440 whole entry, the tested form may be a part): as the sequence (P25440 whole entry, looked up, the tested form may be a part) above
compound,measurement,setting,value
CC(=O)OC[C@]12CC[C@H]3[C@@H](C[C@H]4O[C@]45CC=CC(=O)[C@]35C)[C@]1(O)CC[C@@]2(O)[C@@](C)(O)[C@H]1CC(C)=C(C)C(=O)O1,Activity,VCaP [1],Dose-Dependent Effect
same,ΔTm,[2],8.23 °C
same,Activity,[3],Dose-Dependent Effect
same,DC50,[3],41.6 nM
same,EC50,[4],30.3 nM
same,Activity,VCaP [5],Dose-Dependent Effect
same,Activity,[6],Active
same,EC50,LNCaP,21.6 nM
same,IC50,[7],103 nM
same,Activity,[8],Active
same,ΔTm,[9],10.4 °C
same,Activity,VCaP [10],inactive
same,Activity,VCaP [11],inactive
same,ΔTm,[12],12.5 °C
same,IC50,[13],119 nM
same,Activity,[14],inactive
same,DC50,[15],> 10 µM
same,EC50,DU-145,263 nM
same,Activity,[16],Dose-Dependent Effect
same,Activity,VCaP [17],Dose-Dependent Effect
same,Activity,[18],Dose-Dependent Effect
same,DC50,[18],56.7 nM
same,IC50,[19],244 nM
same,Activity,[20],Dose-Dependent Effect
same,DC50,[20],23.9 nM
same,IC50,[21],142 nM
same,DC50,[22],> 10 µM
